What was measured:
Erk2^DS1 [1] = target: T1, Erk2^DS1 (Rattus norvegicus, UniProt P63086, C164L/Q103T); assay: Activation inhibition assay; format: biochemical; conditions: Erk2^DS1, ATP 5 µM, bis-phosphorylated Erk2 by ELISA
Outline: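 Erk2 variant preincubated 30 min at RT with ATP (5 µM) and titrated test compound (2% DMSO) in 50 mM MOPS pH 7.4, 10 mM MgCl2, 1 mM DTT, 0.001% Tween 20, 0.1 mg/mL BSA. MEK2 then added and incubated at RT; enzyme levels and times set by linearity. Quenched with 20 mM EDTA, plate-bound overnight at 4 °C, then anti-phospho-Erk2/HRP ELISA. EC50 from nonlinear regression; triplicates.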

Erk2^WT [2] = target: T2, Erk2^WT (Rattus norvegicus, UniProt P63086); assay: Activation inhibition assay; format: biochemical; conditions: ELISA
Erk2^DS1 [3] = target: T1, Erk2^DS1; assay: Activation inhibition assay; format: biochemical; conditions: Erk2^DS1, PhosTag-acrylamide PAGE
Outline: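 This run uses the MOPS/MgCl2 activation setup (ATP 5 µM, 30 min compound preincubation at RT) but with tenfold more MEK2. Reactions were stopped in SDS loading buffer without EDTA. Erk2 phospho-forms were resolved by SDS-PAGE in gels containing 50 µM PhosTag-acrylamide and 100 µM MnCl2.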

[4] = target: GFP-tagged Erk2^DS1 in HEK293 cells (Rattus norvegicus, UniProt P63086, C164L/Q103T); assay: In-cell activation inhibition, EGF-stimulated HEK293 cells; format: cell-based; conditions: 2 at 100-1000 nM, SB203580 1000 nM, immunoblot
Outline: (§1)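 Low-passage HEK293 transiently transfected with GFP-Erk2 plasmid, split next day into 96-well format, serum-starved 24 h. Test compound added for 1 h at 37 °C (final 1% DMSO), then human EGF 50 ng/mL for 5 min at 37 °C. DMSO controls with and without EGF. Cells lysed by boiling in SDS loading buffer; SDS-PAGE, immunoblot for GFP and ppErk.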

[5] = target: GFP-tagged Erk2^WT in HEK293 cells (Rattus norvegicus, UniProt P63086); assay: as above; format: cell-based; conditions: 2 at 100-1000 nM, SB203580 1000 nM, immunoblot
Outline: as §1

phospho-Erk2^DS2 = phospho-Erk2^DS2 (Rattus norvegicus, UniProt P63086, C164L/Q103A); assay: Phosphatase inhibition: DUSP6-mediated dephosphorylation; format: biochemical; conditions: phospho-Erk2^DS2, relative to apo enzyme, ELISA
phospho-Erk2^WT = phospho-Erk2^WT (Rattus norvegicus, UniProt P63086); assay: as above; format: biochemical; conditions: ELISA
Erk2^WT [6] = target: T2, Erk2^WT; assay: DUSP6 activation inhibition; format: biochemical; conditions: inhibitor 5 µM, 4-MUP turnover
Outline: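 DUSP6 (140 nM) added for 1 h at RT, then 4-MUP (250 µM). Fluorescence read at Ex/Em 355/460 nm after 2 h at RT; Erk2-free wells used as background.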

Erk2^WT [7] = target: T2, Erk2^WT; conditions: Ki values reported previously, ref Hari et al., 2013; cited from earlier work
Erk2^DS1 (Q103T/C164L) = conditions: ref Hari et al., 2013; cited from earlier work
Erk2^DS2 (Q103A/C164L) = Erk2^DS2 (Q103A/C164L) (Rattus norvegicus, UniProt P63086, C164L/Q103A); conditions: ref Hari et al., 2013; cited from earlier work

**Q.** Which results are given for `C[S+]([O-])c1ccc(-c2nc(-c3ccncc3)c(-c3ccc(F)cc3)[nH]2)cc1` (centres unmarked) [SB203580]?
**A.** Inhibition of dual phosphorylation of Erk2's activation loop by MEK2 (Erk2^DS1 [1]): only a minimal effect; Decrease in the amount of activation loop phosphorylated Erk2 (MEK2) (Erk2^WT [2]): neither 2 nor SB203580 lead to a significant decrease; Formation of bis-phosphorylated Erk2 (MEK2) (Erk2^DS1 [3]): comparable levels of bis-phosphorylation; Cellular Erk2 activation upon EGF stimulation [4]: had no effect; Cellular Erk2 activation upon EGF stimulation [5]: not affected; Effect on DUSP6-mediated dephosphorylation of the TxY motif (phospho-Erk2^DS2): enhanced the phosphatase activity of DUSP6; Effect on DUSP6-mediated dephosphorylation (phospho-Erk2^WT): none of the inhibitors affected; Effect on Erk2-mediated activation of DUSP6 (Erk2^WT [6]): none of these ligands affected; Inhibition of wild type Erk2 (Erk2^WT [7]): very weakly inhibited; Sensitivity of drug sensitive Erk2 mutant to inhibitor (Erk2^DS1 (Q103T/C164L)): highly sensitive; Sensitivity of drug sensitive Erk2 mutant to inhibitor (Erk2^DS2 (Q103A/C164L)): highly sensitive
